Laboratory results: ChEMBL document CHEMBL1152867, “Targeting QseC signaling and virulence for antibiotic development” (Science, 2008)
The source made the active and inactive calls. No cut-off for these calls is given here.

Experiments:
[1] = system: Francisella tularensis subsp. tularensis SCHU S4; assay: Inhibition of virulence gene mglA expression in Francisella tularensis SCHU S4 at 5 pM by quantitative real-time PCR; format: functional, organism-based
Mus musculus [2] = assay: Toxicity in CD1 mouse assessed as neutrophil counts at 20 mg/kg, po administered daily once for 5 days measured 3 days after final dose; format: organism-based; parameters: dose 20 mg/kg, route oral; conditions: in vivo, 72 h
Summary of the method: (§1)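 Female CD-1 mice (~22 g), three per group, given 20 mg/kg by oral gavage once daily for 5 days. Vehicle-only mice served as controls. Animals were weighed and observed daily. Three days after the last dose they were weighed and sacrificed. Blood was taken for chemistry and complete blood counts, and organs were weighed.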

Mus musculus [3] = assay: Toxicity in CD1 mouse assessed as aspartate transaminase levels at 20 mg/kg, po administered daily once for 5 days measured 3 days after final dose; format: organism-based; parameters: dose 20 mg/kg, route oral; conditions: in vivo, 72 h
[4] = target: Beta-3 adrenergic receptor (Homo sapiens) (UniProt P13945); assay: Activation of human beta-3-adrenergic receptor expressed in HEK293 cells assessed as cAMP release at 5 uM; format: functional, cell-based
Chain of Beta-3 adrenergic receptor (Homo sapiens) (P13945 whole entry, looked up): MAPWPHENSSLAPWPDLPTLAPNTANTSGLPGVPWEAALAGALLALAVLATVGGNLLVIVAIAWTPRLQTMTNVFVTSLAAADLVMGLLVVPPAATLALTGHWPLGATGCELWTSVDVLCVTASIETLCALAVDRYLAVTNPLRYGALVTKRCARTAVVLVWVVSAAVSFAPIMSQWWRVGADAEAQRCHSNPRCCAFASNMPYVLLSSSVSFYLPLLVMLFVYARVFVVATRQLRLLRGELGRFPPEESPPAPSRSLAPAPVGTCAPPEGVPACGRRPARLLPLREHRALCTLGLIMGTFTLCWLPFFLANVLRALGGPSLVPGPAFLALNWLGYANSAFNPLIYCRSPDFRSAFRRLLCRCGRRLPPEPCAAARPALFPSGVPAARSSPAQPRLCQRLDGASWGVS
Summary of the method: (§2)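 Live HEK293 cells carried an EPAC-based cAMP BRET reporter and expressed endogenous β2 or exogenous β1 or β3 adrenergic receptors. Cells were exposed to test compound alone at 5 μM. Values are means of triplicates, representative of 3 experiments.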

[5] = system: Francisella tularensis subsp. tularensis SCHU S4; assay: Antibacterial activity against Francisella tularensis SCHU S4 infected C3H HeN mouse assessed as survival at 20 mg/kg, po administered single dose 3 hrs post-bacterial measured after 9 days; format: functional
Escherichia coli [6] = assay: Inhibition of AI3-induced Qsec-dependent virulence gene ler expression in Escherichia coli at 5 pM by quantitative real-time PCR; format: functional, organism-based
Mus musculus [7] = assay: Toxicity in CD1 mouse assessed as alkaline phosphatase levels at 20 mg/kg, po administered daily once for 5 days measured 3 days after final dose; format: organism-based; parameters: dose 20 mg/kg, route oral; conditions: in vivo, 72 h
Mus musculus [8] = assay: Toxicity in CD1 mouse assessed as mean platelet volume at 20 mg/kg, po administered daily once for 5 days measured 3 days after final dose; format: organism-based; parameters: dose 20 mg/kg, route oral; conditions: in vivo, 72 h; summary of the method: as §1
Escherichia coli [9] = assay: Inhibition of epinephrine-induced EspB protein secretion in Escherichia coli 8624 at 5 pM by Western blot; format: functional, organism-based
Summary of the method: (§3)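 Secreted proteins in cell-free supernatant were TCA-precipitated and immunoblotted with rabbit polyclonal anti-EspA and anti-EspB, with ECL detection.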

[10] = target: Beta-2 adrenergic receptor (Homo sapiens) (UniProt P07550); assay: Activation of human beta-2-adrenergic receptor expressed in HEK293 cells assessed as cAMP release at 5 uM; format: functional, cell-based; summary of the method: as §2
Chain of Beta-2 adrenergic receptor (Homo sapiens) (P07550 whole entry, looked up): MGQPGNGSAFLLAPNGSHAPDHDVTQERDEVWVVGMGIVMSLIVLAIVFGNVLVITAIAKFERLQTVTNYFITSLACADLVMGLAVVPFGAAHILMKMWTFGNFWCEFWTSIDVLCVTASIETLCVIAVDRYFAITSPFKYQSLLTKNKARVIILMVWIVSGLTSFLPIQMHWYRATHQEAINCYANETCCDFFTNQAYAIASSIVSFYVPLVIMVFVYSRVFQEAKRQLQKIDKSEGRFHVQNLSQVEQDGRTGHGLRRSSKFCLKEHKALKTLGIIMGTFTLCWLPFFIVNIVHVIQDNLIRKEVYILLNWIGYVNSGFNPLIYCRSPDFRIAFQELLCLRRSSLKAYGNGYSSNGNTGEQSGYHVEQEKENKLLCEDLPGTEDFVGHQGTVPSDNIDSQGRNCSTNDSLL

Escherichia coli [11] = assay: Bacteriostatic activity against Escherichia coli 8624 at 1 uM in presence of epinephrine; format: functional, organism-based
Mus musculus [12] = assay: Toxicity in CD1 mouse assessed as eosinophil counts at 20 mg/kg, po administered daily once for 5 days measured 3 days after final dose; format: organism-based; parameters: dose 20 mg/kg, route oral; conditions: in vivo, 72 h; summary of the method: as §1
Salmonella typhimurium = assay: Antibacterial activity against Salmonella Typhimurium SL1344 infected in 129x1/SvJ mouse assessed as survival at 20 mg/kg, po administered 3 hrs pre and 3 hrs post-bacterial challenge measured after 12 days; format: functional
Summary of the method: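 Female 129x1/SvJ mice, 7–9 weeks old, were infected intraperitoneally with 10^8 cfu S. typhimurium SL1344. The test agent was given orally at 20 mg/kg in 5% DMSO/23% PEG400/70% Na bicarbonate pH 9/2% Tween 80, 3 h before and 3 h after infection. Controls were drug alone and infection alone. Groups of 10 mice were used and the experiment was repeated twice. Morbidity and death were recorded daily, and survivors were euthanized at day 12.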

Mus musculus [13] = assay: Toxicity in CD1 mouse assessed as calcium levels at 20 mg/kg, po administered daily once for 5 days measured 3 days after final dose; format: organism-based; parameters: dose 20 mg/kg, route oral; conditions: in vivo, 72 h; summary of the method: as §1
Mus musculus [14] = assay: Toxicity in CD1 mouse assessed as change in heart weight at 20 mg/kg, po administered daily once for 5 days measured 3 days after final dose; format: organism-based; parameters: dose 20 mg/kg, route oral; conditions: in vivo; summary of the method: as §1
Mus musculus [15] = assay: Toxicity in CD1 mouse assessed as WBC counts at 20 mg/kg, po administered daily once for 5 days measured 3 days after final dose; format: organism-based; parameters: dose 20 mg/kg, route oral; conditions: in vivo, 72 h
[16] = target: Beta-3 adrenergic receptor (Homo sapiens) (UniProt P13945); assay: Effect on BRL-37344-induced human beta-3-adrenergic receptor activation expressed in HEK293 cells assessed as cAMP release at 5 uM; format: functional, cell-based
Summary of the method: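 HEK293 cells carried an EPAC-based cAMP BRET reporter. The agonist for β1 (exogenous) was 1 nM dobutamine, for β2 (endogenous) 100 nM terbutaline, and for β3 (exogenous) 10 nM BRL37344. Each agonist was given alone or with 5 μM compound. Live-cell cAMP was read as triplicate means, representative of 3 experiments.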

Mus musculus [17] = assay: Toxicity in CD1 mouse assessed as albumin levels at 20 mg/kg, po administered daily once for 5 days measured 3 days after final dose; format: organism-based; parameters: dose 20 mg/kg, route oral; conditions: in vivo, 72 h
Escherichia coli [18] = assay: Inhibition of epinephrine-induced EspB protein secretion in Escherichia coli 8624 at 5 nM by Western blot; format: functional, organism-based; summary of the method: as §3
Escherichia coli [19] = assay: Antibacterial activity against Escherichia coli 8624 assessed as induction of SOS response; format: functional, organism-based
Mus musculus [20] = assay: Toxicity in CD1 mouse assessed as cholesterol levels at 20 mg/kg, po administered daily once for 5 days measured 3 days after final dose; format: organism-based; parameters: dose 20 mg/kg, route oral; conditions: in vivo, 72 h; summary of the method: as §1
Escherichia coli [21] = assay: Antibacterial activity against Escherichia coli infected in New Zealand white rabbit assessed as inhibition of bacterial colonization in cecum at 20 mg/kg administered 3 hrs post-bacterial challenge; format: functional, organism-based; parameters: dose 20 mg/kg; conditions: Caecum
Escherichia coli [22] = assay: Inhibition of [3H]norepinephrine binding to Escherichia coli Qsec at 5 fM by liposome-based scintillation counting assay
Summary of the method: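 Liposomes reconstituted with QseC were loaded with tritiated norepinephrine (5 μM) by freeze-thaw in liquid N2 and held 10 min at room temperature, so unbound signal could diffuse out. They were pelleted at 12,000g for 5 min and counted for tritium. Counts were normalized to liposomes loaded with 5 μM tyrosine. Compound was tested at 5 pM and 5 fM.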

Mus musculus [23] = assay: Toxicity in CD1 mouse assessed as basophil counts at 20 mg/kg, po administered daily once for 5 days measured 3 days after final dose; format: organism-based; parameters: dose 20 mg/kg, route oral; conditions: in vivo, 72 h; summary of the method: as §1
[24] = AUC in CD1 mouse at 20 mg/kg, iv administered as bolus dose; format: ADME, organism-based; parameters: dose 20 mg/kg, route intravenous; conditions: plasma
Summary of the method: (§4)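 Groups of three were bled terminally by cardiac puncture at set times. Plasma was acetonitrile-precipitated with internal standard and quantified by electrospray LC/MS/MS against a plasma standard curve (10-1000 ng/ml). Noncompartmental analysis was used.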

[25] = system: Francisella tularensis subsp. tularensis SCHU S4; assay: Inhibition of virulence gene qseC expression in Francisella tularensis SCHU S4 at 5 pM by quantitative real-time PCR; format: functional, organism-based
Escherichia coli [26] = assay: Antibacterial activity against Escherichia coli infected in New Zealand white rabbit assessed as inhibition of bacterial colonization in ileum at 20 mg/kg administered 24 hrs post-bacterial challenge; format: functional, organism-based; parameters: dose 20 mg/kg
Mus musculus [27] = assay: Toxicity in C3H HeN mouse at 20 mg/kg, po administered as single dose; format: organism-based; parameters: dose 20 mg/kg, route oral; conditions: in vivo
Escherichia coli [28] = assay: Antibacterial activity against Escherichia coli infected in New Zealand white rabbit assessed as inhibition of bacterial colonization in cecum at 20 mg/kg administered 24 hrs post-bacterial challenge; format: functional, organism-based; parameters: dose 20 mg/kg; conditions: Caecum
Escherichia coli [29] = assay: Bacteriostatic activity against Escherichia coli 8624 at 1 uM; format: functional, organism-based
[30] = Clearance in CD1 mouse at 20 mg/kg, iv administered as bolus dose; format: ADME, organism-based; parameters: dose 20 mg/kg, route intravenous; conditions: in vivo; summary of the method: as §4
Escherichia coli [31] = assay: Bactericidal activity against Escherichia coli 8624 at 1 uM; format: functional, organism-based
[32] = system: Francisella tularensis subsp. tularensis SCHU S4; assay: Inhibition of virulence gene pdpA expression in Francisella tularensis SCHU S4 at 5 pM by quantitative real-time PCR; format: functional, organism-based

O=S(=O)(Nc1ccccc1)c1ccc(NC(=S)Nc2ccccc2)cc1
Activity [1]: Active | Activity (Mus musculus [2]): 9.3% | Activity (Mus musculus [3]): 120.3 U/L | Activity [4]: inactive | Activity [5]: 80% | Activity (Escherichia coli [6]): Active | Activity (Mus musculus [7]): 141.3 U/L | Activity (Mus musculus [8]): 5 fL | Activity (Escherichia coli [9]): Active | Activity [10]: inactive | Activity (Escherichia coli [11]): inactive | Activity (Mus musculus [12]): 0.7% | Activity (Salmonella typhimurium): 20% | Activity (Mus musculus [13]): 9.6 mg/dL | Activity (Mus musculus [14]): Non-toxic | Activity (Mus musculus [15]): 1.5 K/uL | Activity [16]: inactive | Activity (Mus musculus [17]): 2.6 g/dL | Activity (Escherichia coli [18]): Active | Activity (Escherichia coli [19]): inactive | Activity (Mus musculus [20]): 122 mg/dL | Activity (Escherichia coli [21]): inactive | Activity (Escherichia coli [22]): inactive | Activity (Mus musculus [23]): 0% | AUC [24]: 5010 ng·h/mL | Activity [25]: Active | Activity (Escherichia coli [26]): inactive | Activity (Mus musculus [27]): Non-toxic | Activity (Escherichia coli [28]): inactive | Activity (Escherichia coli [29]): inactive | clearance [30]: 1.48 mL/min | Activity (Escherichia coli [31]): inactive | Activity [32]: Active
